Data as given in BindingDB's records for doi:10.1016/j.bmcl.2012.01.074 (Spanish National Cancer Research Centre (Cnio), 2012).

target: Phosphatidylinositol 3-kinase regulatory subunit alpha/4,5-bisphosphate 3-kinase catalytic subunit alpha isoform (Homo sapiens, UniProt P27986+P42336); test: Inhibition of PI3K p110alpha/p85alpha
In short: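 Biochemical kinase assay following the kit manufacturer's protocol with a modified kinase buffer (50 mM HEPES pH 7.5, 3 mM MgCl2, 100 mM NaCl, 1 mM EGTA, 0.04% CHAPS, 2 mM TCEP, 0.01 mg/ml BGG); 10 nM enzyme; ATP 50 µM; values are averages of two independent experiments, each in duplicate.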

Sequence of Phosphatidylinositol 3-kinase regulatory subunit alpha/4,5-bisphosphate 3-kinase catalytic subunit alpha isoform (P27986 whole entry, canonical isoform): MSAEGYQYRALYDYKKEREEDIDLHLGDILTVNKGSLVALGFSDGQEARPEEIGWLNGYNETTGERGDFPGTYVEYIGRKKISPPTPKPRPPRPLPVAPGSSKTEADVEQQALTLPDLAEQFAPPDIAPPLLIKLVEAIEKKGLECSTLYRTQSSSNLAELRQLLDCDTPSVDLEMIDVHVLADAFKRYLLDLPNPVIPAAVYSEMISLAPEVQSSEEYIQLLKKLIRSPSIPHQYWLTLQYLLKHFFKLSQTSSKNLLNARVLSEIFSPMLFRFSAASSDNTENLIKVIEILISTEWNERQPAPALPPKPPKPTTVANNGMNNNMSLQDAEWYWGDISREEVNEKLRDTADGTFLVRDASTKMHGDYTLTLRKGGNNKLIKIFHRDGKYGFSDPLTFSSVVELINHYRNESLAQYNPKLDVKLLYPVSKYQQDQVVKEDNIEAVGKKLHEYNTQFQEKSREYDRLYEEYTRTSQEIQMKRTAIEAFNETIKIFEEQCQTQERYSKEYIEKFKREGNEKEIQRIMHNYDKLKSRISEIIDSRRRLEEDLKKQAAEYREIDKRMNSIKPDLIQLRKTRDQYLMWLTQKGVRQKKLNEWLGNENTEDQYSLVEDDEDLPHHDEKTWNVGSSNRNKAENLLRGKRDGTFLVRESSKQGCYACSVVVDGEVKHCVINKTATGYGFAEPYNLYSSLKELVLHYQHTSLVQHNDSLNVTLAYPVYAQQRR
Sequence of Phosphatidylinositol 3-kinase regulatory subunit alpha/4,5-bisphosphate 3-kinase catalytic subunit alpha isoform (P42336 whole entry, canonical isoform): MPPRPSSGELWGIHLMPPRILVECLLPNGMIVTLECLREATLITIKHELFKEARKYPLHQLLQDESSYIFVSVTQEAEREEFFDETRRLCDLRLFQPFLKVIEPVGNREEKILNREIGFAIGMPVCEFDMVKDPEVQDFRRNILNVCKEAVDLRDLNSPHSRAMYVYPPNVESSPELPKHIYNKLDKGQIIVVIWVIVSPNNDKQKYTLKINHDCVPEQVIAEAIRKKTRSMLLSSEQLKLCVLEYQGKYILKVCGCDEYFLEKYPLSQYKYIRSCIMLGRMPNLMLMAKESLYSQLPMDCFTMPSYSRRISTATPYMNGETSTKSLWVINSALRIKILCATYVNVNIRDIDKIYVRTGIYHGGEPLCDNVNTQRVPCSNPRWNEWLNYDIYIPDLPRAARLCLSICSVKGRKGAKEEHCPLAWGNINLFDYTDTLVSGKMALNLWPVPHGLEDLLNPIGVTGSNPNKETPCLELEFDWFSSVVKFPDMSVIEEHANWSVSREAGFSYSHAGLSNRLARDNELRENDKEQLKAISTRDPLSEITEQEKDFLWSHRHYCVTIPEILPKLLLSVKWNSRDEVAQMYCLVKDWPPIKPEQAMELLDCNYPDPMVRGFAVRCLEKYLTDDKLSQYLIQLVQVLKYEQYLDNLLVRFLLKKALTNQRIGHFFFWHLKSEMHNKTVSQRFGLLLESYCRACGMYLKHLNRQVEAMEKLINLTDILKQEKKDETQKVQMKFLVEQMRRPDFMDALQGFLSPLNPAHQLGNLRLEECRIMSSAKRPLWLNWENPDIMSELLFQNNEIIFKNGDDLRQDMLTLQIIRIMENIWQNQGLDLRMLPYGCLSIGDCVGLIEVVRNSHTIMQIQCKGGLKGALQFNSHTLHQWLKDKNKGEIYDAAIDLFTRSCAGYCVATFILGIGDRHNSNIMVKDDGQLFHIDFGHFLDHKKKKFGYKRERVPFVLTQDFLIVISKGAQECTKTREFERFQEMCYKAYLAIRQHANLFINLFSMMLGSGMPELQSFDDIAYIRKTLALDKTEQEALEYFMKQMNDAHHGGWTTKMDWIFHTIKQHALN

Row | IC50 | Structure (SMILES)
1 | 110 nM | CNC(=O)c1cn2cc(-c3cccc4[nH]ncc34)nc(N3CCOCC3)c2n1
2 | 92 nM | CCNC(=O)c1cn2cc(-c3cccc4[nH]ncc34)nc(N3CCOCC3)c2n1
3 | 38 nM | O=C(NCCN1CCOCC1)c1cn2cc(-c3cccc4[nH]ncc34)nc(N3CCOCC3)c2n1
4 | 96 nM | Cc1cn2cc(-c3cccc(O)c3)nc(N3CCOCC3)c2n1
5 | 340 nM | Oc1cccc(-c2cn3cc(C4CC4)nc3c(N3CCOCC3)n2)c1
6 | 108 nM | Oc1cccc(-c2cn3cc(C(F)(F)F)nc3c(N3CCOCC3)n2)c1
7 | 639 nM | OCc1cn2cc(-c3cccc(O)c3)nc(N3CCOCC3)c2n1
8 | 444 nM | Oc1cccc(-c2cn3cc(CN4CCOCC4)nc3c(N3CCOCC3)n2)c1
9 | 451 nM | CC(=O)N1CCN(Cc2cn3cc(-c4cccc(O)c4)nc(N4CCOCC4)c3n2)CC1
10 | 540 nM | O=C1CN(Cc2cn3cc(-c4cccc(O)c4)nc(N4CCOCC4)c3n2)CCN1
